MC4R ag barr – human MC4R agonism via beta-arrestin; P32245; U2OS MC4R beta-arrestin complementation, luminescence; percent of melanotan II response, DMSO zero; activation, % at 8.9 µM; 0.98% of 360,000 active; AID 540308;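 active = activation above a per-plate cutoff, the mean activation of sample wells on that plate plus 3 SD, cut at about 8% in these data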
Target sequence (P32245 whole entry, looked up): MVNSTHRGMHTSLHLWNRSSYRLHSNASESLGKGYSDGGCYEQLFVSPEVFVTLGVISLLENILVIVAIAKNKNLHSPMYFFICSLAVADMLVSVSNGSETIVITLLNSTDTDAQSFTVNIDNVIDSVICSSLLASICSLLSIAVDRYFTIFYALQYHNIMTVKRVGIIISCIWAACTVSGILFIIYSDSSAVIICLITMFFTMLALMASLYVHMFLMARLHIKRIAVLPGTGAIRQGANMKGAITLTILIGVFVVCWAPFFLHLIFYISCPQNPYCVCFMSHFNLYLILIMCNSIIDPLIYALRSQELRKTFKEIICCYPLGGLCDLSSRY
MC4R antag cAMP – blocks human MC4R cAMP signaling; P32245; MC4R-expressing cells, MTII-stimulated cAMP, LANCE TR-FRET; inhibition, % at 6.5 µM; 0.48% of 360,000 active;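 active = inhibition above its plate's cutoff, the mean of tested wells on that plate plus 3 SD, cut at about 29% in these data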;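 note: 0% = Melanotan II alone and 100% = Melanotan II plus saturating MCL0020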
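system = U2OS cells with stable human MC4R expression | also added = Melanotan II challenge after compound preincubation | dosing = one concentration, 6.5 µM nominal | incubation = compound 30 min, challenge 1 h, detection 1 h | measured by = TR-FRET with Eu-cAMP and labeled anti-cAMP, 671 nm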
NTR1 agonist – activates human neurotensin receptor 1 | NTR1-U2OS beta-arrestin-GFP spot imaging, agonist mode | 0.17% of 330,000 active | P30989 | activation, % at 20 µM | AID 493036;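 active = activation at or above 40% of the spot to cytoplasm intensity ratio, with at least 20 cells analyzed; inconclusive = wells under 20 cells, flagged as cytotoxic or low count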;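 note: 0% = DMSO without peptide and 100% = 100 nM NTR1 peptide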
AI-2 QS modul – modulates the Vibrio harveyi AI-2 quorum sensing system. Vibrio harveyi JMH597 AI-2 luminescence/OD600 ratio, 9 h; stronger effect = lower value; strain lacks LuxN and CqsS sensors; 0 = neutral-control median. activity change, % at 7.5 µM. 0.4% of 300,000 active. AID 2094; in the data active = activity change below about -75%, passing the limit was not always enough; inconclusive = no clear call, values can overlap the other calls;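 note: luminescence divided by OD600 gain over 9 h not by final OD600 alone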
* = called active by the depositor. In the library only some 1.8% were active in any assay of this set; here they are far more common.

How did O=C(NNC(=S)NC(=O)c1cccc([N+](=O)[O-])c1)c1ccc(Br)cc1 do in these assays?
MC4R ag barr: -2; MC4R antag cAMP: 1; NTR1 agonist: 10; AI-2 QS modul: -212*

Results for Cc1onc(-c2ccccc2Cl)c1C(=O)NNC(=O)c1ccc(F)cc1 ?
MC4R ag barr: 1; MC4R antag cAMP: 1; NTR1 agonist: 0; AI-2 QS modul: 9

Results for CCOc1cc(Br)cc(/C=C2\SC(=Nc3ccccc3)NC2=O)c1O ?
MC4R ag barr: 10*; MC4R antag cAMP: 10; NTR1 agonist: 6; AI-2 QS modul: 16

What do the screens show for `O=C(Cn1c(NCCO)nc2ccccc21)Nc1ccc2c(c1)OCCCO2`?
MC4R ag barr: -2; MC4R antag cAMP: 14; NTR1 agonist: 0

What do the screens show for `CC1CCN(C(=O)CSc2nc(=O)n3ccccc3n2)CC1`?
MC4R ag barr: -3; MC4R antag cAMP: 4; NTR1 agonist: 0; AI-2 QS modul: 34

How did Cc1ccc(-c2nnn(CC(=O)Nc3ccc(S(=O)(=O)N4CCC(C)CC4)cc3)n2)cc1 do in these assays?
MC4R ag barr: 13*; MC4R antag cAMP: -4; NTR1 agonist: 6; AI-2 QS modul: 29

What do the screens show for `CC(OC(=O)Cc1c[nH]c2ccccc12)C(=O)c1ccccc1` (stereo not given)?
MC4R ag barr: 0; MC4R antag cAMP: 2; NTR1 agonist: -2

What do the screens show for `O=C(N/N=C/c1ccc([N+](=O)[O-])o1)c1ccc(O)cc1`?
MC4R ag barr: 1; MC4R antag cAMP: -15; AI-2 QS modul: -128*

What do the screens show for `O=C(Nc1cccc(-c2nc3cccnc3s2)c1)c1ccc(Cl)nc1`?
MC4R ag barr: 8.6*; MC4R antag cAMP: 3; NTR1 agonist: 3; AI-2 QS modul: -2

Results for Cc1cc(NC(c2ccc(Cl)cc2)c2ccc3cccnc3c2O)no1 (stereo not given) ?
MC4R ag barr: -3; MC4R antag cAMP: 2; NTR1 agonist: 1; AI-2 QS modul: -93*

What do the screens show for `CC(C)(C)c1ccc(C(=O)c2c[nH]c(C(=O)O)c2)cc1`?
MC4R ag barr: -1; MC4R antag cAMP: 6; NTR1 agonist: 0; AI-2 QS modul: 17

Results for Cn1c2c(c(=O)n(C)c1=O)[C@@]1(C(=O)Nc3ccccc31)C(C#N)=C(N)O2 ?
MC4R ag barr: -3; MC4R antag cAMP: -12; NTR1 agonist: 0; AI-2 QS modul: -92*

Results for O=C(/C=C/c1ccccc1)NC(=S)NNC(=O)c1cccnc1 ?
MC4R ag barr: -1; MC4R antag cAMP: 7; NTR1 agonist: -1; AI-2 QS modul: -111*

Results for CC(C(=O)O)c1ccc(C(=O)c2ccccc2)s1 (stereo not given) ?
MC4R ag barr: -1; MC4R antag cAMP: 4; NTR1 agonist: 0

What do the screens show for `C#CCOCCOCCOCCNc1nc(N2CCN(C(=O)CCCCCCCCCCNC(=O)[C@H](CCCCN)n3cc(C[C@@H](C)CC)nn3)CC2)nc(N2CCN(C(=O)CCCCCCCCCCNC(=O)[C@H](CCCN=C(N)N)n3cc(C[C@@H](C)CC)nn3)CC2)n1`?
MC4R ag barr: -2; MC4R antag cAMP: 83*; NTR1 agonist: 1

Results for CN(C)CCCN(C(=O)c1ccc2c(c1)CCCC2)c1nc2ccc(Cl)cc2s1 ?
MC4R ag barr: 9.1*; MC4R antag cAMP: 4; NTR1 agonist: 12; AI-2 QS modul: 13

What do the screens show for `Cc1ccc(N(C(=O)c2csnn2)C(C(=O)NCc2ccccc2)c2cccnc2)cc1` (stereo not given)?
MC4R ag barr: 0; MC4R antag cAMP: 4; NTR1 agonist: 0; AI-2 QS modul: 1

How did COc1ccc(C(=O)Nc2cc3c4c(c2)C(C)C(=O)N4CCC3)cc1OC (stereo not given) do in these assays?
MC4R ag barr: -2; MC4R antag cAMP: 2; NTR1 agonist: 0; AI-2 QS modul: 22

How did O=C(O)c1ccc(N/N=C/c2cccc(C(F)(F)F)c2)cc1 do in these assays?
MC4R ag barr: 0; MC4R antag cAMP: -1; NTR1 agonist: -1; AI-2 QS modul: -93*

What do the screens show for `CCN(CC)c1ccc2c(-c3ccc(S(=O)(=O)O)cc3S(=O)(=O)[O-])c3ccc(=[N+](CC)CC)cc-3oc2c1`?
MC4R ag barr: -4; MC4R antag cAMP: 50*; NTR1 agonist: -3; AI-2 QS modul: 25

Results for Cc1nc(N/N=C/c2ccccc2)nc(N(C)c2ccccc2)c1[N+](=O)[O-] ?
MC4R ag barr: 10*; MC4R antag cAMP: 4; NTR1 agonist: 2; AI-2 QS modul: 2

How did O=C(OCc1ccccc1)/C(=C/c1cccc(Br)c1)NC(=O)c1ccco1 do in these assays?
MC4R ag barr: -4; MC4R antag cAMP: -2; NTR1 agonist: 2; AI-2 QS modul: 7

What do the screens show for `COc1cccc(-c2nc(CS(=O)(=O)CC(=O)Nc3ccccc3Cl)c(C)o2)c1`?
MC4R ag barr: 1; MC4R antag cAMP: 12; NTR1 agonist: 3; AI-2 QS modul: 11

How did COc1cccc(CN(C)C(=O)c2cc(S(=O)(=O)NC3CCCCC3)ccc2C)c1OC do in these assays?
MC4R ag barr: 3; MC4R antag cAMP: 1; NTR1 agonist: -1

How did O=c1[nH]c(Cc2cccc(C(F)(F)F)c2)nc2ccccc12 do in these assays?
MC4R ag barr: 9.0*; MC4R antag cAMP: 5; NTR1 agonist: 0; AI-2 QS modul: -5

What do the screens show for `Cc1cc(N/N=C/c2ccc(O)cc2O)nc(-c2ccccc2O)n1`?
MC4R ag barr: 8; MC4R antag cAMP: 3; AI-2 QS modul: inconclusive

Results for CCCCCCc1cc2cc(S(=O)(=O)c3ccc(F)c(Cl)c3)c(=O)oc2cc1O ?
MC4R ag barr: 8.8*; MC4R antag cAMP: 4; NTR1 agonist: 6; AI-2 QS modul: 19

What do the screens show for `Cc1ccc(-n2c(SCC(=O)N3CCCCC3)nc(O)c(Cc3ccccc3)c2=O)cc1`?
MC4R ag barr: -3; MC4R antag cAMP: 9; NTR1 agonist: 1; AI-2 QS modul: 2

Results for Nc1c(C(=O)Nc2ccc3c(c2)OCCO3)nnn1Cc1ccc(Br)cc1 ?
MC4R ag barr: 8.4*; MC4R antag cAMP: 2; NTR1 agonist: 5; AI-2 QS modul: 21

How did CCSc1nnc(NC(=O)c2csc(C)c2)s1 do in these assays?
MC4R ag barr: 0; MC4R antag cAMP: 4; NTR1 agonist: 4; AI-2 QS modul: 13

Results for O=C(OCC(=O)N1CCOCC1)c1ccc(Cl)cc1[N+](=O)[O-] ?
MC4R ag barr: 0; MC4R antag cAMP: -4; NTR1 agonist: 0; AI-2 QS modul: -79*

What do the screens show for `O=c1c(Cl)c(Cl)cnn1Cc1ccc(F)cc1`?
MC4R ag barr: -2; MC4R antag cAMP: 52*; NTR1 agonist: 7; AI-2 QS modul: 10

What do the screens show for `O=C(CSc1ccc(Cl)cc1)Nc1ccc(C2SCCS2)cc1`?
MC4R ag barr: 9.6*; MC4R antag cAMP: 5; NTR1 agonist: 1; AI-2 QS modul: 20

How did CC(NC(=O)CN1C(=O)NC2(CCCCCC2)C1=O)c1ccccc1Cl (stereo not given) do in these assays?
MC4R ag barr: -3; MC4R antag cAMP: 1; NTR1 agonist: -2

How did Cc1ccc(C)c(S(=O)(=O)Nc2ccc(-n3cnnn3)cc2)c1 do in these assays?
MC4R ag barr: -2; MC4R antag cAMP: 5; NTR1 agonist: 2

Results for N#C/C(=C\c1ccc[nH]1)C(=O)Nc1ccccc1F ?
MC4R ag barr: -3; MC4R antag cAMP: -4; NTR1 agonist: 1; AI-2 QS modul: 11

How did Cc1cc(C)cc(NC(=O)Cn2nnc(C(=O)NCc3ccccc3Cl)c2N)c1 do in these assays?
MC4R ag barr: 10*; MC4R antag cAMP: 0; NTR1 agonist: 0; AI-2 QS modul: 10
